Test results: BindingDB's records for doi:10.1016/j.bmcl.2017.11.026 (Padmashri Vikhe Patil College of Arts, 2018)
pIC50: −log10 of the molar value.

Columns and labels:
Tumor necrosis factor [1] = molecular target: T1, Tumor necrosis factor (Homo sapiens, UniProt P01375); assay: Inhibition of LPS-induced TNF-alpha production in human PBMC preincubated for 30 mins followed by LPS addition measured after 5 hrs by ELISA
How it was run: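 Donor blood diluted 1:1 in PBS; PBMCs isolated on histopaque, washed, resuspended in RPMI 1640 with 10% FBS and antibiotics, 1 x 10^6 cells/ml (viability ≥98%). Compounds at 0.03–100 μM in DMSO (final 0.5%) for 30 min at 37 °C, 5% CO2, then E. coli 0127:B8 LPS 1 µg/mL final for 5 h. Supernatant TNF-α by ELISA; % inhibition vs vehicle; IC50 mean of three independent experiments.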

Tumor necrosis factor [2] = molecular target: T1, Tumor necrosis factor; assay: Inhibition of LPS-induced TNF-alpha production in human MNC suspension after 20 hrs by radioimmunoassay

T1 sequence (P01375 whole entry): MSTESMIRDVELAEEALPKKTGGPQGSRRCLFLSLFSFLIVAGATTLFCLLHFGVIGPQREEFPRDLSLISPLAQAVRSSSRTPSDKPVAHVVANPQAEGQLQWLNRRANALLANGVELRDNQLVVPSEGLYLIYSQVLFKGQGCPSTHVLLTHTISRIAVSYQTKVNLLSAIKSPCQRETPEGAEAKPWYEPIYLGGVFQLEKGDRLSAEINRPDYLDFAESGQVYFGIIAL

| SMILES | pIC50 (Tumor necrosis factor [1]) | pIC50 (Tumor necrosis factor [2]) |
| --- | --- | --- |
| O=S(=O)(c1cnc2ccc(Cl)nn12)N1CCN(Cc2ccccc2)CC1 | 4.52 | – |
| COc1ccc(-c2ccc3ncc(S(=O)(=O)N4CCC(C#N)(c5ccccc5)CC4)n3n2)cc1OC | 6.30 | – |
| O=S(=O)(NCC1CCCO1)c1cnc2ccc(Cl)nn12 (configuration not stated) | 4.52 | – |
| COc1cccc(CNS(=O)(=O)c2cnc3ccc(-c4ccc(S(C)(=O)=O)cc4)nn23)c1 | 4.55 | – |
| O=S(=O)(c1cnc2ccc(-c3cccnc3)nn12)N1CCN(Cc2ccccc2)CC1 | 4.74 | – |
| N#CC1(c2ccccc2)CCN(S(=O)(=O)c2cnc3ccc(Cl)nn23)CC1 | 4.60 | – |
| CS(=O)(=O)c1ccc(-c2ccc3ncc(S(=O)(=O)N4CCC(C#N)(c5ccccc5)CC4)n3n2)cc1 | 5.10 | – |
| O=S(=O)(c1cnc2ccc(-c3cncc(F)c3)nn12)N1CCN(c2ccccn2)CC1 | 4.55 | – |
| O=S(=O)(c1cnc2ccc(-c3cncc(C(F)(F)F)c3)nn12)N1CCN(c2ccccn2)CC1 | 4.96 | – |
| Nc1ncc(-c2ccc3ncc(S(=O)(=O)N4CCN(c5ccccn5)CC4)n3n2)cc1C(F)(F)F | 4.96 | – |
| CS(=O)(=O)c1ccc(-c2ccc3ncc(S(=O)(=O)N4CCN(c5ccccn5)CC4)n3n2)cc1 | 4.92 | – |
| N#CC1(c2ccccc2)CCN(S(=O)(=O)c2cnc3ccc(-c4cccnc4)nn23)CC1 | 5.15 | – |
| N#CC1(c2ccccc2)CCN(S(=O)(=O)c2cnc3ccc(-c4cncc(C(F)(F)F)c4)nn23)CC1 | 4.70 | – |
| COc1cccc(CNS(=O)(=O)c2cnc3ccc(-c4cncc(F)c4)nn23)c1 | 5.22 | – |
| COc1cccc(CNS(=O)(=O)c2cnc3ccc(-c4cncc(C(F)(F)F)c4)nn23)c1 | < 4.52 | – |
| O=S(=O)(NCC1CCCO1)c1cnc2ccc(-c3cccnc3)nn12 (configuration not stated) | 5.40 | – |
| O=S(=O)(NCC1CCCO1)c1cnc2ccc(-c3cncc(F)c3)nn12 (configuration not stated) | 5.40 | – |
| O=S(=O)(NCC1CCCO1)c1cnc2ccc(-c3cncc(C(F)(F)F)c3)nn12 (configuration not stated) | < 4.52 | – |
| O=S(=O)(c1cnc2ccc(-c3cccnc3)nn12)N1CCN(c2ccccn2)CC1 | 4.96 | – |
| N#CC1(c2ccccc2)CCN(S(=O)(=O)c2cnc3ccc(-c4cncc(F)c4)nn23)CC1 | < 4.52 | – |
| COc1cccc(CNS(=O)(=O)c2cnc3ccc(-c4ccc(OC)nc4)nn23)c1 | < 4.52 | – |

| SMILES | pIC50 (Tumor necrosis factor [1]) | pIC50 (Tumor necrosis factor [2]) |
| --- | --- | --- |
| CS(=O)(=O)c1ccc(-c2ccc3ncc(S(=O)(=O)NCC4CCCO4)n3n2)cc1 (configuration not stated) | < 4.52 | – |
| CCN1CCN(S(=O)(=O)c2cnc3ccc(-c4ccc(S(C)(=O)=O)cc4)nn23)CC1 | 4.82 | – |
| CCN1CCN(S(=O)(=O)c2cnc3ccc(-c4ccc(OC)cc4)nn23)CC1 | 4.70 | – |
| CCN1CCN(S(=O)(=O)c2cnc3ccc(-c4cncc(C(F)(F)F)c4)nn23)CC1 | 5.05 | – |
| CCN1CCN(S(=O)(=O)c2cnc3ccc(-c4cncc(F)c4)nn23)CC1 | < 4.52 | – |
| CCN1CCN(S(=O)(=O)c2cnc3ccc(-c4cccnc4)nn23)CC1 | 4.82 | – |
| COc1cccc(CNS(=O)(=O)c2cnc3ccc(Cl)nn23)c1 | < 4.52 | – |
| O=S(=O)(c1cnc2ccc(Cl)nn12)N1CCN(c2ccccc2)CC1 | 4.52 | – |
| CCN1CCN(S(=O)(=O)c2cnc3ccc(Cl)nn23)CC1 | < 4.52 | – |
| NS(=O)(=O)c1cnc2ccc(Cl)nn12 | 4.55 | – |
| O=S(=O)(c1cnc2ccc(-c3cncc(F)c3)nn12)N1CCN(Cc2ccccc2)CC1 | < 4.52 | – |
| CCN1CCN(S(=O)(=O)c2cnc3ccc(-c4ccc(OC)nc4)nn23)CC1 | 4.70 | – |
| Nc1ncc(-c2ccc3ncc(S(N)(=O)=O)n3n2)cc1C(F)(F)F | 5.40 | – |
| O=S(=O)(c1cnc2ccc(Cl)nn12)N1CCN(c2ccccn2)CC1 | < 4.52 | – |
| CS(=O)(=O)c1ccc(-c2ccc3ncc(S(=O)(=O)N4CCN(Cc5ccccc5)CC4)n3n2)cc1 | 4.92 | – |
| COc1ccc(-c2ccc3ncc(S(=O)(=O)N4CCN(c5ccccn5)CC4)n3n2)cn1 | < 4.52 | – |
| COc1cccc(CNS(=O)(=O)c2cnc3ccc(-c4cccnc4)nn23)c1 | 6.52 | – |
| COc1cccc(CNS(=O)(=O)c2cnc3ccc(-c4cnc(N)c(C(F)(F)F)c4)nn23)c1 | < 4.52 | – |
| COc1ccc(-c2ccc3ncc(S(=O)(=O)NCC4CCCO4)n3n2)cc1 (configuration not stated) | 5.40 | – |
| COc1ccc(-c2ccc3ncc(S(=O)(=O)NCC4CCCO4)n3n2)cn1 (configuration not stated) | 5.22 | – |
| COc1ccc([C@@H]2CNC(=O)C2)cc1OC1CCCC1 (racemic) [Adeo] | – | 6.70 |
